Experimental findings from publication PMC6482285 (Chembiochem : a European journal of chemical biology, 2014) are described below.

Values joined by “and” are separate entries in the source; they are usually repeats but may differ in a detail not shown here. Identical values can stand only once.

Type in all cases: biochemical
In assay [1] the target is T1, eEF-2K (Homo sapiens, UniProt O00418). In words: ADP binding to eEF-2K.
A further assay addresses eEF-2K C146S (Homo sapiens, UniProt O00418, C146S). Description: kinase dose response and recovery assays with the C146S mutant.
Assay [2] addresses T1, eEF-2K. Description: time dependent inhibition. Put shortly: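 eEF-2K (100 nM) incubated with test compound (0–500 μM) for 0–120 min in 25 mM HEPES pH 7.5, BSA, DTT, 5% DMSO. ADP protection used 0/250 μM compound ± 4 mM ADP; glutathione used 2.5 mM for 1 h. Diluted 50-fold into 30 °C assay buffer (150 μM CaCl2, 1 μM calmodulin, 50 μM peptide), started with 100 μM [γ-32P]ATP, read by P81 counting. E•I* formation fitted exponentially or globally for Kd, k2.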

In assay [3] the target is T1, eEF-2K. Description: eEF-2K kinase assay, dose response. The following applies: 100 μM ATP.
Another assay deals with eEF-2K C146A (Homo sapiens, UniProt O00418, C146A). In words: kinase dose response and recovery assays with the C146A mutant.
In assay [4] the target is T1, eEF-2K. In words: recovery experiments after 50-fold dilution, loss of E•I*.
The target of another assay is eEF-2K Y236F (Homo sapiens, UniProt O00418, Y236F). In words: kinase dose response and recovery assays with the Y236F mutant.
Setting [5] is: 1 mM, 1 hour incubation, rapidly diluted.

What is called Ki is a dissociation constant, usually derived from enzyme kinetics or from competition with a known ligand. Read a high Ki as a looser hold on the target. As for `Nc1ncnc2c1ncn2[C@@H]1O[C@H](COP(=O)(O)OP(=O)(O)O)[C@@H](O)[C@H]1O` [ADP], the Ki at eEF-2K [1] is ~1000 µM.
As usually defined, the IC50 is the concentration that inhibits the measured activity by half. A word on the Kd: it is the equilibrium constant for the complex coming apart. Regarding `N#CC1=C(N)SC(N)=C(C#N)C1c1ccccc1F` [DFTD, 2,6-diamino-4-(2-fluorophenyl)-4H-thiopyran-3,5-dicarbonitrile], the IC50 is 655 µM against eEF-2K C146S; 110 µM at eEF-2K [3] (apparent IC50, 10 minute incubation); 890 µM at eEF-2K C146A; 105 µM on eEF-2K Y236F. In addition, the time-dependence of inhibition entry on eEF-2K C146S and at eEF-2K C146A was “no time-dependence” throughout. Also, the “recovery of enzyme activity after dilution” value was “maximal activity was attained immediately” at eEF-2K C146S (setting [5]); “maximal activity was attained immediately” at eEF-2K C146A (setting [5]); “slow recovery of activity” on eEF-2K [4] (wild type, 1 mM, 1 hour incubation, rapidly diluted); “slow recovery of activity” at eEF-2K Y236F (setting [5]). Further, at eEF-2K [2], binding was characterised by a dissociation constant (Kd) of 140 µM. Besides, the “kobs for the formation of the E•I* complex” value at eEF-2K [2] (DFTD 250 μM in the absence of ADP) came to 0.0015 ± 0.0003 s⁻¹; on eEF-2K [2] (DFTD 250 μM in the presence of ADP (4 mM)), 0.0002 ± 0.00003 s⁻¹. Moreover, the “effect of glutathione on the inactivation or the reversibility rate” value on eEF-2K [2] (DFTD 250 μM pre-incubated with 2.5 mM glutathione for 1 hour) was “no significant effect”. Also, on eEF-2K [2] (at saturation), the “enzyme covalently bound at saturation” value is given as “approximately 75%”. For the same molecule, the “slow equilibrium on the enzyme (=k2/k-2)” value at eEF-2K [2] (global fit of Figures 2B and 2C) is given as 2.8. Besides, the “k2 (inactivation step)” value on eEF-2K [2] (global fit of time-dependent and recovery experiments, KinTek Global Explorer) turned out to be 0.0017 s⁻¹. For the same molecule, at eEF-2K [4] (250 μM, 1 hour incubation, 50-fold dilution, first order fit), the “k-2 (disappearance of E•I*)” value was 0.0006 s⁻¹.
For `COc1cccc(C2C(C#N)C(=O)NC(=O)C2C#N)c1` (stereo not shown) [MDP, 4-(3-methoxyphenyl)-2,6-dioxo-3,5-piperidinedicarbonitrile], the “kobs for the formation of E•I* complex” value on eEF-2K [2] (MDP 500 μM) amounted to 0.0031 ± 0.0002 s⁻¹. At eEF-2K [3] (60 minutes preincubation), the “h (hill coefficient)” value was found to be 0.93 ± 0.01. In addition, the “kobs for the loss of the E•I* complex (recovery of activity)” value at eEF-2K [4] (MDP 500 μM, 60 min, diluted 50-fold) is 0.00056 s⁻¹ and 0.00056 ± 0.00003 s⁻¹.
